In the library only some 2.5% were active in any assay of this set; here they are far more common.
UHRF1 MBD2 ctr – human UHRF1 methylated DNA binding inhibitors | inhibition, % at 4.4 µM | hit rate 0.75% among 370,000 | UHRF1 binding to methylated oligo, TR-FRET | AID 687016 | Q96T88; in the data active = inhibition above about 21%;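 note: UHRF1 SRA domain binding a hemimethylated CpG hairpin DNA probe; 0% = median of test compound wells and 100% = reference inhibitor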
DNMT1 block – inhibitors of human DNMT1. inhibition (reported as % activation of signal), % at 10 µM. P26358. hit rate 0.83% among 360,000. DNMT1 molecular beacon, Hinp1I cleavage, fluorescence; in the data active = inhibition above about 50%
SUMO1 PPI mod – alters human SUMO1 binding to SIM partners; SUMO1 binding to a labelled peptide, TR-FRET, 1 h; hit rate 0.33% among 360,000; AID 602429; P63165; inhibition, % at 20 µM; in the data active = inhibition above about 37%
Target sequence (P63165 whole entry, looked up): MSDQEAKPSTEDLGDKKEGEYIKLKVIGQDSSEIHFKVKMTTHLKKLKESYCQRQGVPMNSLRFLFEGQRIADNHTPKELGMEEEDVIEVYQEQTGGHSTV
HCV NS3 hel inh – blocks Hepatitis C virus NS3 helicase unwinding | NS3 helicase DNA unwinding, Cy5 molecular beacon fluorescence | inhibition, % at 10.9 µM | hit rate 0.56% among 290,000;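 active = inhibition above the mean of all tested compounds plus 3 SD, set per campaign, cut at about 35% in these data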;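 note: 0% = DMSO wells and 100% = thioflavine S control wells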
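Material: hepatitis C virus NS3 helicase domain fragment enzyme; measured by: Cy5 fluorescence, 0 and 60 min reads; control set: DMSO and thioflavine S; incubation: 60 min unwinding reaction at 25 °C after ATP addition; read-out basis: % inhibition from 60/0 min fluorescence ratio, DMSO 0%, thioflavine S 100%; repeats: singlicate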
MBD2 inh – MBD2-methylated oligo binding inhibition; inhibition, % at 4.4 µM; hit rate 0.31% among 370,000; Q9UBB5; TR-FRET, MBD2 binding to methylated oligonucleotide; in the data active = inhibition above about 13%
Target sequence (Q9UBB5 whole entry, looked up): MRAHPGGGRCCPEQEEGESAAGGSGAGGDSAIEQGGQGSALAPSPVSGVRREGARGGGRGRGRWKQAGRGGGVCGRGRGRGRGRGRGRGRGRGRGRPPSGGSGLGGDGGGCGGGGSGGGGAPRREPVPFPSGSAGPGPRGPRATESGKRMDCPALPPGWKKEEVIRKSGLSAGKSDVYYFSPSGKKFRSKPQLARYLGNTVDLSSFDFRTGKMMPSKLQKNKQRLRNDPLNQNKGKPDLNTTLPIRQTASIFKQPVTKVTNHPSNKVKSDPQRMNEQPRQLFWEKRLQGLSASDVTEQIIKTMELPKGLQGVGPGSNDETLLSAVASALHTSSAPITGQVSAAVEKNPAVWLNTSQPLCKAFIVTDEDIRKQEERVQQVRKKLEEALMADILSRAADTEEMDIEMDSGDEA
Pemphigus Ab inh – blocks pemphigus antibody binding to human desmoglein-3 | DSG3-coupled beads, scFv-anti-DSG3-GFP binding, flow cytometry; stronger effect = lower value | binding (percent of control), % at 10 µM | hit rate 0.48% among 310,000 | AID 588358;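 active = binding more than 3 SD below its plate's average and above zero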
The depositor's hits bear a star.

Screening Cc1ccc(C(=O)Nc2cccnc2)cc1S(=O)(=O)N1CCCCCC1 returned UHRF1 MBD2 ctr 1, DNMT1 block -1, SUMO1 PPI mod -4, HCV NS3 hel inh 7 and MBD2 inh -1.
`C#CCOCCOCCOCCNc1nc(N2CCN(C(=O)CCCCCCCCCCNC(=O)Cn3cc(C[C@@H](C)O)nn3)CC2)nc(N2CCN(C(=O)CCCCCCCCCCNC(=O)[C@H](CCCN=C(N)N)n3cc(C[C@@H](C)CC)nn3)CC2)n1` gave DNMT1 block -108, SUMO1 PPI mod 106* and Pemphigus Ab inh 118.
For COc1cccc(/C=N/NC(=O)CC(=O)NCCc2ccccc2)c1OC the results were UHRF1 MBD2 ctr 0, DNMT1 block 0, SUMO1 PPI mod -4, HCV NS3 hel inh -3 and MBD2 inh 4.
For O=S(c1cc(Cl)cc(Cl)c1O)c1cc(Cl)cc(Cl)c1O the results were UHRF1 MBD2 ctr 0, SUMO1 PPI mod 43* and MBD2 inh -2.
O=C(COc1ccc(-c2ccccc2)cc1)N/N=C/c1ccccc1Br was read as UHRF1 MBD2 ctr 1, DNMT1 block -2, SUMO1 PPI mod -6, HCV NS3 hel inh 12, MBD2 inh -7 and Pemphigus Ab inh 107.
`O=C(Nc1ccc(C2=NCCN2)cc1)c1ccc(C(=O)Nc2ccc(C3=NCCN3)cc2)c(Cl)c1` gave UHRF1 MBD2 ctr 13, DNMT1 block -29, SUMO1 PPI mod 87*, HCV NS3 hel inh -61, MBD2 inh 8 and Pemphigus Ab inh inconclusive.
Screening O=C(COC(=O)/C=C/c1ccccc1)Nc1ccc2c(c1)OCCO2 returned UHRF1 MBD2 ctr 1, DNMT1 block -2, SUMO1 PPI mod -8, MBD2 inh 2 and Pemphigus Ab inh -4.7*.
For O=C(c1ccco1)[C@@H]1[C@@H]2C(=O)N(c3ccc(Br)cc3)C(=O)[C@@H]2C2c3ccccc3C=CN21 (stereo not given in full) the results were UHRF1 MBD2 ctr -5, DNMT1 block -4, SUMO1 PPI mod -1, HCV NS3 hel inh 43*, MBD2 inh -6 and Pemphigus Ab inh 102.
CC(C)SCc1nc2ccccc2[nH]1 was read as UHRF1 MBD2 ctr -2, DNMT1 block 2, SUMO1 PPI mod -1, HCV NS3 hel inh 2, MBD2 inh 2 and Pemphigus Ab inh 103.
Screening COc1cc(C2C(C#N)=C(N)OC3=C2C(=O)CC(C)(C)C3)c([N+](=O)[O-])cc1OC (stereo not given) returned UHRF1 MBD2 ctr -7, DNMT1 block -5, SUMO1 PPI mod 5, HCV NS3 hel inh 5, MBD2 inh -7 and Pemphigus Ab inh 104.
For Cc1ccc(-c2cc3nc(C)cc(C)n3n2)cc1 the results were UHRF1 MBD2 ctr 2, DNMT1 block 2, SUMO1 PPI mod -4, HCV NS3 hel inh -4, MBD2 inh -2 and Pemphigus Ab inh 97.
`O=C(c1ccc(CS(=O)c2ccccc2Cl)o1)N1CCN(C2CCCCC2)CC1` (stereo not given) gave UHRF1 MBD2 ctr 0, DNMT1 block 0, SUMO1 PPI mod -3, MBD2 inh 1 and Pemphigus Ab inh 105.
For Cc1ccc(OCc2nnc(SCC(N)=O)n2N)cc1 the results were UHRF1 MBD2 ctr -1, DNMT1 block -1, SUMO1 PPI mod 44*, HCV NS3 hel inh 8, MBD2 inh 3 and Pemphigus Ab inh 98.
`COC(=O)[C@]12C[C@H](CC(=O)NCCC(C)C)C(=O)N(Cc3ccccc3)C1=C[C@H](C(C)C)O[C@@H]2C1CC1` gave UHRF1 MBD2 ctr -1 and MBD2 inh 4.
Screening C[C@@H]1CN([C@@H](C)CO)C(=O)CCCn2cc(nn2)CO[C@H]1CN(C)S(=O)(=O)c1cccc(F)c1 returned UHRF1 MBD2 ctr 0, DNMT1 block 3, SUMO1 PPI mod 7 and MBD2 inh 2.
O=C(COc1ccc(Cl)cc1)Nc1ccc(N2CCN(C(=O)c3ccco3)CC2)cc1 was read as UHRF1 MBD2 ctr -3, DNMT1 block 5, SUMO1 PPI mod -8, HCV NS3 hel inh -8, MBD2 inh -2 and Pemphigus Ab inh 72*.
`CCOc1ccc(-n2c(C)cc(C(=O)NS(=O)(=O)c3ccc(C)cc3)c2C)cc1` gave UHRF1 MBD2 ctr 52*, DNMT1 block -3, SUMO1 PPI mod 2, HCV NS3 hel inh 6, MBD2 inh 2 and Pemphigus Ab inh 100.
Screening CCOC(=O)c1[nH]c2cc(OC)c(OC)cc2c1NC(=O)c1ccc2c(c1)OCO2 returned UHRF1 MBD2 ctr 2, DNMT1 block 3, SUMO1 PPI mod 4, HCV NS3 hel inh 0, MBD2 inh -4 and Pemphigus Ab inh 17*.
For COc1ccc(OC)c(C2NC(=S)NC(C)=C2C(=O)Nc2ccccn2)c1 (stereo not given) the results were UHRF1 MBD2 ctr -1, DNMT1 block 1, SUMO1 PPI mod -1, HCV NS3 hel inh 9, MBD2 inh 1 and Pemphigus Ab inh 103.
Screening Cc1ccc(S(=O)(=O)N(CC(=O)NCCC2=CCCCC2)Cc2ccccc2)cc1 returned UHRF1 MBD2 ctr 28*, DNMT1 block 1, SUMO1 PPI mod -1, HCV NS3 hel inh -8, MBD2 inh 6 and Pemphigus Ab inh 107.
CN(NC1OC(=O)c2ccccc21)c1ccc(C(F)(F)F)cc1[N+](=O)[O-] (stereo not given) was read as UHRF1 MBD2 ctr -1, DNMT1 block 0, SUMO1 PPI mod -1, HCV NS3 hel inh 0, MBD2 inh 2 and Pemphigus Ab inh 84*.
Screening COc1ccc(/C(C)=N/Nc2ccccc2Cl)c(O)c1 returned UHRF1 MBD2 ctr 1, DNMT1 block 22, SUMO1 PPI mod 58*, HCV NS3 hel inh 8, MBD2 inh 6 and Pemphigus Ab inh 107.
Screening Cc1cc(C)n2nc(SCCC(=O)NCc3ccccc3)nc2n1 returned UHRF1 MBD2 ctr 36*, DNMT1 block 2, SUMO1 PPI mod 0, HCV NS3 hel inh 12 and MBD2 inh 3.
For CCn1c(SCC(=O)N/N=C/C=C/c2ccco2)nnc1-c1ccccc1 the results were UHRF1 MBD2 ctr -3, DNMT1 block 11, SUMO1 PPI mod 9, HCV NS3 hel inh 31, MBD2 inh -7 and Pemphigus Ab inh 90.
For COc1cccc(-c2cnc(C(O)c3cccc(C)c3C)[nH]2)c1 (stereo not given) the results were UHRF1 MBD2 ctr 2, DNMT1 block 2, SUMO1 PPI mod 6 and MBD2 inh 6.
For CCCCn1c(SCC(=O)N(CC)C2CCS(=O)(=O)C2)nc2cc(S(N)(=O)=O)ccc21 (stereo not given) the results were UHRF1 MBD2 ctr 0, DNMT1 block 3, SUMO1 PPI mod 0, HCV NS3 hel inh 4, MBD2 inh 3 and Pemphigus Ab inh 16*.
For O=C(Nc1cccc(NC(=O)c2ccco2)c1)c1ccccc1 the results were UHRF1 MBD2 ctr 0, DNMT1 block 0, SUMO1 PPI mod 2, HCV NS3 hel inh 21, MBD2 inh -2 and Pemphigus Ab inh 98.
CC12CCC3c4ccc(O)cc4CCC3C1CC(O)C2O (stereo not given) was read as UHRF1 MBD2 ctr 1, DNMT1 block -1, SUMO1 PPI mod 7, MBD2 inh 3 and Pemphigus Ab inh 46*.
`CCN1CCN(c2ccc(S(=O)(=O)N3CCCCC3)cc2NC(=O)CC(C)c2ccccc2)CC1` (stereo not given) gave UHRF1 MBD2 ctr 52*, DNMT1 block -1, SUMO1 PPI mod -23, MBD2 inh 1 and Pemphigus Ab inh 105.
